Hits are enriched below; roughly 2.5% of the tested compounds scored in any of these assays.
PRMT1 inh – PRMT1 methyltransferase inhibitors, primary screen, biochemical, fluorescence polarization. Protein arginine N-methyltransferase 1 (Homo sapiens), Q99873. recombinant PRMT1, activity-based probe fluorescence polarization. inhibition, % at 2.79 µM. 370,000 tested, 1.3% active. AID 652257, 2013;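 active = inhibition above about 21% made by adding two undisclosed values, limit read from the data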
TDP2 absorb – human TDP2 enzyme inhibitors, primary screen, biochemical, epi absorbance, recombinant enzyme; T5PNP hydrolysis, p-nitrophenol absorbance 415 nm; inhibition, % at 12.8 µM; 370,000 tested, 0.34% active; AID 720702, 2013;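 active = inhibition above the mean of all tested compounds plus 3 SD, set per campaign, cut at about 25% in these data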
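Material: recombinant human TDP2; quantity: TDP2 enzyme at 120 nM final; medium: Tris-HCl pH 7.5 with MgCl2; compound: single concentration, 12.8 µM nominal, with 1% DMSO; incubation: 2 h enzyme incubation at 37 °C; signal: epi absorbance; measure: percent inhibition; benchmarks: high control without enzyme, low control DMSO plus TDP2; repeats: singlicate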
GSTO1 counter – inhibitors of recombinant GSTO1, primary screen, counter-screen for RBBP9 inhibitor project, biochemical, fluorescence polarization; Glutathione S-transferase omega-1 (Homo sapiens), P78417; AID 1974, 2009; 300,000 tested, 1.1% active; inhibition, % at 5.96 µM; activity-based probe fluorescence polarization;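 active = inhibition above the campaign mean inhibition plus 3 SD, cut at about 35% in these data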
PAD4 inh – human PAD4 inhibitors, primary screen, biochemical, fluorescence polarization, 1536-well format | Protein-arginine deiminase type-4 (Homo sapiens), Q9UM07 | recombinant PAD4, RCA probe fluorescence polarization | inhibition, % at 6.36 µM | 330,000 tested, 0.41% active;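 active = percent inhibition above a cutoff equal to the mean of all tested compounds plus 3 SD, cut at about 15% in these data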
E coli Lon inh – inhibitors of E. coli Lon protease, primary screen, biochemical, fluorescence polarization; purified E. coli Lon protease; inhibition, % at 7.94 µM; AID 602123, 2011; 360,000 tested, 0.42% active; P0A9M0; in the data active = inhibition above about 13%, passing the limit was not always enough
Target sequence (P0A9M0 whole entry, looked up): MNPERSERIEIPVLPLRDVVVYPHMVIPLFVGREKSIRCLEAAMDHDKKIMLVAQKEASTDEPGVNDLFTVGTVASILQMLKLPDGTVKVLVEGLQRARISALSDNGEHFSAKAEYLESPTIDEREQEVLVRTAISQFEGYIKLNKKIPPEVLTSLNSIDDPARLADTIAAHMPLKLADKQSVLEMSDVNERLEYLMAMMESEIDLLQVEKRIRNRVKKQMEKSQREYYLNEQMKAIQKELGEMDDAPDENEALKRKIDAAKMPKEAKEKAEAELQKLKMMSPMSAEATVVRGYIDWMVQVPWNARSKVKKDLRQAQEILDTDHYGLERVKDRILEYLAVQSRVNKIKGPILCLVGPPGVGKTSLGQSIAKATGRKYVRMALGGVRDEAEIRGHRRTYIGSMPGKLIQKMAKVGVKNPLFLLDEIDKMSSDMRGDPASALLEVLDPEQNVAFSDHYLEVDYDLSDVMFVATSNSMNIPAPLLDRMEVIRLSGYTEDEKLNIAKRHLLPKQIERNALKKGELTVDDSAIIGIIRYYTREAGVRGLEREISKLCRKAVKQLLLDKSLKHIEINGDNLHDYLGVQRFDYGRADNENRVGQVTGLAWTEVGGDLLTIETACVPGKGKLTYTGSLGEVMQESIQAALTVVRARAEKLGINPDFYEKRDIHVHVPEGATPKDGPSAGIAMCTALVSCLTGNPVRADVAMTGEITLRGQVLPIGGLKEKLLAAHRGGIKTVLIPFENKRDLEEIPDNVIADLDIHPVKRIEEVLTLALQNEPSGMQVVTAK
E coli Lon conf – E. coli Lon protease inhibitor retest, confirmation, biochemical, fluorescence polarization; purified E. coli Lon; inhibition, % at 7.94 µM; 1,400 tested, 31% active; shares compounds with E coli Lon inh; in the data active = inhibition above about 16%
Hits are given with their value; 0 = inactive; - = no result given.

SMILES	PRMT1 inh	TDP2 absorb	GSTO1 counter	PAD4 inh	E coli Lon inh	E coli Lon conf
COC1=CC(=NCl)C=CC1=NCl	-	-	-	-	44.6	39.3
Cc1cccc(CN2CCN(C3CN(Cc4ccc([N+](=O)[O-])cc4)S(=O)(=O)C3)CC2)c1 (stereo unspecified)	0	0	-	-	0	-
CC(C)CN1CN2Cc3cc(F)ccc3C2CS1(=O)=O (stereo unspecified)	0	0	-	-	-	-
CCCCn1c(N)c(N(C)C(=O)c2cc3c(s2)CCCCC3)c(=O)[nH]c1=O	0	0	-	0	0	-
CCOC(=O)[C@@]12CN(C(=O)OC(C)(C)C)CC=C1N(Cc1ccc(OC)cc1)C(=O)[C@H]2CC(=O)N1CCSCC1	0	0	-	-	-	-
Cc1ccc(S(=O)(=O)n2ccc(-c3c(-c4ccc(Cl)cc4)noc3C)n2)cc1	0	0	-	-	-	-
O=C(O)CCc1ccc(-c2ccc(Br)cc2)n1Cc1ccco1	0	0	0	0	0	-
O=C(CSCc1cc(=O)n2ccsc2n1)Nc1ccc(F)cc1	0	0	0	0	66	0
CC(C)(C)n1nnnc1C(c1cccc(C(F)(F)F)c1)N1CCOCC1 (stereo unspecified)	0	0	0	0	0	-
COc1ccc(C(=O)N=C2SC3CS(=O)(=O)CC3N2c2ccccc2)cc1OC (stereo unspecified)	0	0	0	0	19	0
O=C(c1cc(COc2ccc(F)cc2F)on1)N1C[C@H]2CC[C@H]1C2	0	0	0	0	23.6	0
COc1cc2oc(=O)cc(CN3CCN(C(C)=O)CC3)c2cc1Cl	0	0	-	-	31	24
Cc1ccc(-n2c(SCC(=O)Nc3ccccc3-c3ccccc3)nnc2-c2ccco2)cc1	0	0	-	-	-	-
CC(C)(C)c1ccc(S(=O)(=O)N2CCC(c3cn4ccccc4n3)CC2)cc1	0	0	-	-	-	-
COC(=O)c1ccccc1NC(=O)N[C@@H](C)C(=O)OC	-	-	0	0	16	0
CC(=O)c1cnc(-c2ccccc2Cl)s1	0	0	0	0	0	-
CC(=O)N1CCc2c(sc(NC(=O)C3CCCN3S(=O)(=O)c3cccs3)c2C(N)=O)C1 (stereo unspecified)	0	0	0	0	40	0
COc1ccc(NC(=O)c2ccc3c(c2)NC(=O)CS3)cc1S(=O)(=O)Nc1ccc(Br)cc1	0	0	0	0	0	-
O=S(=O)(Cc1ccccc1)NCc1cccnc1	0	0	0	0	0	-
CC(=O)N1c2ccccc2N=C(c2ccc(C(F)(F)F)cc2)C1C(=O)NC1CCCC1 (stereo unspecified)	0	0	-	-	-	-
COc1ccccc1-c1ccc2c(c1)C(C)(Cc1ccc(F)c(Cl)c1)C(=O)N2 (stereo unspecified)	0	0	-	-	16	0
N#Cc1cccc(NC(=O)c2cc(C3CCCCN3C(=O)c3cccs3)on2)c1 (stereo unspecified)	0	0	-	-	15	0
COc1ccc(C(=O)OCCN(C)C2CN(Cc3cn(Cc4cccc(F)c4)nn3)S(=O)(=O)C2)cc1OC (stereo unspecified)	0	0	-	-	-	-
CCCCN(C(=O)NC(=O)Nc1ccccc1OC)S(C)(=O)=O	0	0	0	0	20	0
CCC(CC)C(=O)OCC(=O)Nc1cccc([N+](=O)[O-])c1	0	0	0	0	16	0
SMILES	PRMT1 inh	TDP2 absorb	GSTO1 counter	PAD4 inh	E coli Lon inh	E coli Lon conf
COC(=O)c1c(C)c2c(C)cc3ccccn3c-2c1C(=O)OC	0	0	0	0	45.3	0
CCOC(=O)C1CCN(CC(=O)Nc2cc(S(=O)(=O)N3CCCCC3)ccc2Cl)CC1	0	0	-	-	23	0
O=C(CCc1ccccc1)N[C@H]1[C@@H](OC(=O)c2cnccn2)CCC[C@]12C(=O)N(Cc1ccccc1)c1ccccc12	0	0	-	-	-	-
Cc1ccc(CN2CCNC(=O)C2CC(=O)N(C)CCc2ccccc2)cc1 (stereo unspecified)	0	0	0	0	23.3	0
Cc1nn(-c2ccccc2)c2c1C(c1ccc(Br)s1)C(C#N)=C(N)O2 (stereo unspecified)	-	-	-	-	0	-
Cc1ccccc1NC(=O)C1CCCN(c2ncnc3onc(-c4ccc(F)cc4)c23)C1 (stereo unspecified)	0	0	0	0	16	0
O=C(Nc1ccc(S(=O)(=O)Nc2ncccn2)cc1)c1ccc(Br)s1	0	0	0	0	27.7	34.2
COCC(=O)OCC(=O)N1N=C(c2ccc(Cl)cc2)CC1c1ccco1 (stereo unspecified)	0	0	0	0	0	-
Nc1cc2c3c(cccc3c1)C(=O)N(CCN1CCCC1)C2=O	0	0	0	0	94	82
COC(=O)C1CN(Cc2ccc(OC)cc2)CCS(=O)(=O)N1Cc1ccc(C(F)(F)F)cc1 (stereo unspecified)	0	0	-	-	-	-
CCOc1ccc(-c2c[n+](=O)c3c(n2[O-])CCCC3)c(OCC)c1	0	0	0	0	68.1	0
Cc1cc(C)c(S(=O)(=O)N2CCC3(CC2)OCCN3S(=O)(=O)c2cccs2)c(C)c1	0	0	-	-	0	-
CSCCC(NC(=O)c1ccco1)C(=O)N1CCCCCCC1 (stereo unspecified)	0	0	0	0	21	0
Cc1cc(C)nc(SCc2ccc(C(=O)N/N=C3\CCCC(=O)C3)cc2)n1	0	0	0	0	22.6	0
CN(Cc1ccccc1)S(=O)(=O)c1cccc(C(=O)OCC2CCCCC2)c1	0	0	-	-	-	-
C=CCn1c(=NC(=O)C2COc3ccccc3O2)sc2cc(S(N)(=O)=O)ccc21 (stereo unspecified)	0	0	0	0	23	0
Cc1cc(NS(=O)(=O)c2ccc(NC(=O)c3ccco3)cc2)nc(C)n1	0	0	0	0	0	-
COc1ccc(C(C)(NC(C)=O)c2nc(-c3cccc4cccnc34)cs2)cc1 (stereo unspecified)	0	0	-	-	0	-
O=C(Nc1ccc(Cl)cc1)Nc1ccc(S(=O)(=O)Nc2ncccn2)cc1	0	0	0	0	64.7	48.1
O=C(NCc1ccncc1)C(F)(F)C(F)(F)C(=O)NCc1ccncc1	0	0	0	0	16.6	0
O=C(Nc1cccc(S(=O)(=O)N2CCCCCC2)c1)C1CC(=O)N(c2ccc3c(c2)OCCO3)C1 (stereo unspecified)	0	0	0	0	22.3	0
CCc1ccc2[nH]c(=O)c(-c3ccccc3)c(O)c2c1	0	0	0	0	0	-
COc1ccc(NC(=O)CN(C)C(=O)CCc2c[nH]c3ccccc23)cc1	0	0	0	0	32	0
Cc1onc(-c2c(F)cccc2Cl)c1C(=O)ONC(=O)c1ccco1	0	0	0	0	17	0
Cc1ccc(C(=O)N/C(=C/c2ccco2)C(=O)NCc2ccco2)cc1	0	0	0	0	0	-
Cc1ccc(C2N(c3ccccc3)C(=O)N3CCCN23)cc1 (stereo unspecified)	0	0	0	0	36	0

Source: PubChem BioAssay
